Test results from ChEMBL document CHEMBL2021813, “Semisynthetic neoclerodanes as kappa opioid receptor probes” (Bioorg Med Chem, 2012).

Key:
[1] = molecular target: T1, Mu-type opioid receptor (Homo sapiens, UniProt P35372); assay: Displacement of [3H]DAMGO from human recombinant mu opioid receptor expressed in CHO cells after 2 hrs by liquid scintillation counting; assay type: cell-based
Summary of the method: (§1)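 Membranes from CHO cells stably transfected with human DOP, MOP or KOP receptor, in 50 mM Tris-HCl pH 7.4 with a protease inhibitor cocktail. The ~2 nM [3H]radioligand was displaced by 10 drug concentrations, in triplicate, for 2 hr at 25 °C, then filtered over GF/B. Nonspecific binding was set by 20 μM levallorphan (DADLE, DAMGO) or 1 μM (−)-U69,593 (U69,593). Ki (±SD) came from full curves, n=3.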

[2] = molecular target: T1, Mu-type opioid receptor; assay: Displacement of [3H]DAMGO from human recombinant mu opioid receptor expressed in CHO cells at 10 uM after 2 hrs by liquid scintillation counting; assay type: cell-based
Summary of the method: (§2)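 Radioligand (~2 nM) competition on human opioid receptor CHO membranes in Tris-HCl pH 7.4, 2 hr at 25 °C, with GF/B filtration and scintillation counting. Results are percent of control produced by a single test drug concentration, 1 μM or 10 μM as the line states. Nonspecific binding was set by 20 μM levallorphan (DADLE, DAMGO) or 1 μM (−)-U69,593 (U69,593).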

[3] = molecular target: T2, Delta-type opioid receptor (Homo sapiens, UniProt P41143); assay: Displacement of [3H]DADLE from human recombinant delta opioid receptor expressed in CHO cells after 2 hrs by liquid scintillation counting; assay type: cell-based; summary of the method: as §1
T2 sequence (P41143 whole entry): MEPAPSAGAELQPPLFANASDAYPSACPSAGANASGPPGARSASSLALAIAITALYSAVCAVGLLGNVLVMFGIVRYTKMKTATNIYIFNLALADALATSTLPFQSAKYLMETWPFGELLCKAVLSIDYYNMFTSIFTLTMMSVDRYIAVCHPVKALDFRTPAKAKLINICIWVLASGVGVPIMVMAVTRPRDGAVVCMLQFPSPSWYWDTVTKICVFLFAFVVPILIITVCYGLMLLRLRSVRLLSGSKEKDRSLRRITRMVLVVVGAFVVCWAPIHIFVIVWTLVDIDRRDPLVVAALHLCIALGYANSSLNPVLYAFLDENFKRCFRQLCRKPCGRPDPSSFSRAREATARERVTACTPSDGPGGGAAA

[4] = molecular target: T2, Delta-type opioid receptor; assay: Displacement of [3H]DADLE from human recombinant delta opioid receptor expressed in CHO cells at 1 uM after 2 hrs by liquid scintillation counting; assay type: cell-based; summary of the method: as §2
[5] = molecular target: T3, Kappa-type opioid receptor (Homo sapiens, UniProt P41145); assay: Displacement of [3H]U69593 from human recombinant kappa opioid receptor expressed in CHO cells after 2 hrs by liquid scintillation counting; assay type: cell-based; summary of the method: as §1
T3 sequence (P41145 whole entry): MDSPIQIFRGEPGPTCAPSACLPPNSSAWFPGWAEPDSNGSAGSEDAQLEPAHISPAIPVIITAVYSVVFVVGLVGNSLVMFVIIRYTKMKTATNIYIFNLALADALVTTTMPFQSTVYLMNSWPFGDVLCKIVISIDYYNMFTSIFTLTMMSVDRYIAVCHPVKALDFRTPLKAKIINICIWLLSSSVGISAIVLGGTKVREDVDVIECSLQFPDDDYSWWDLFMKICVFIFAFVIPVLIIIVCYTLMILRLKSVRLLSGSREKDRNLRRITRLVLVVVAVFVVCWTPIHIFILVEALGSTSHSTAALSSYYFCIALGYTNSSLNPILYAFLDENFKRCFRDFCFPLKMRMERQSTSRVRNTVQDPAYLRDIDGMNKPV

[6] = molecular target: T3, Kappa-type opioid receptor; assay: Agonist activity at human recombinant kappa opioid receptor expressed in CHO cells assessed as [35S]GTP-gamma-S binding after 3 hrs by liquid scintillation counting; assay type: functional, cell-based
Summary of the method: (§3)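 hKOP-CHO membranes (50 μg protein) were incubated with 50 pM [35S]GTP-γ-S and 40 μM GDP. Final buffer was 50 mM Tris-HCl pH 7.4, 100 mM NaCl, 10 mM MgCl2, 1 mM EDTA, 1 mM DTT and 0.1% BSA. Incubation ran 3 hr at 25 °C. Nonspecific binding was set with 40 μM GTP-γ-S. Bound label was separated by vacuum filtration through GF/B and counted.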

[7] = molecular target: T2, Delta-type opioid receptor; assay: Displacement of [3H]DADLE from human recombinant delta opioid receptor expressed in CHO cells at 10 uM after 2 hrs by liquid scintillation counting; assay type: cell-based; summary of the method: as §2
[8] = molecular target: T3, Kappa-type opioid receptor; assay: Agonist activity at human recombinant kappa opioid receptor expressed in CHO cells assessed as [35S]GTP-gamma-S binding after 3 hrs by liquid scintillation counting relative to (-)U50488; assay type: functional, cell-based; summary of the method: as §3
[9] = tested on: Rhesus monkey; assay: In vivo binding affinity to kappa opioid receptor in iv dosed rhesus monkey assessed as rightward shift in serum prolactin level administered every 20 mins measured every 15 mins by immunoradiometric analysis; assay type: functional; settings: Macaca mulatta
Summary of the method: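 Chair-trained male rhesus monkeys received i.v. cumulative doses rising in 0.5 log steps every 20 min. Blood was sampled 15 min after each dose, after two baseline samples at −10 and −5 min. Serum prolactin was expressed as change from each subject's pre-injection baseline, as mean ±SEM. ED50 came from linear regression of mean dose-effect points spanning the ED50.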

[10] = Chemical solubility of the compound in 50 mM Tris-HCl at pH 7.4; assay type: physicochemical; settings: buffer
[11] = Chemical solubility of the compound in THF; assay type: physicochemical
[12] = molecular target: T1, Mu-type opioid receptor; assay: Displacement of [3H]DAMGO from human recombinant mu opioid receptor expressed in CHO cells at 1 uM after 2 hrs by liquid scintillation counting; assay type: cell-based; summary of the method: as §2
[13] = molecular target: T3, Kappa-type opioid receptor; assay: Agonist activity at human recombinant kappa opioid receptor expressed in CHO cells assessed as calcium mobilization after 1 hrs by fluorescence analysis; assay type: functional, cell-based
Summary of the method: (§4)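 CHO cells stably expressing KOP receptor with Gαq16 were plated at 30,000 cells/well and grown overnight at 37 °C. They were loaded with Calcium 5 dye in HBSS with 20 mM HEPES, 0.25% BSA, 1% DMSO and probenecid for 1 h at 37 °C. Compounds were added at 10X after a ~17 sec baseline, and fluorescence (ex 485/em 525 nm) was read every 1.52 sec for 60 sec. EC50 and Emax are given ±SD.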

[14] = molecular target: T3, Kappa-type opioid receptor; assay: Agonist activity at human recombinant kappa opioid receptor expressed in CHO cells assessed as calcium mobilization after 1 hrs by fluorescence analysis relative to U69593; assay type: functional, cell-based; summary of the method: as §4
[15] = molecular target: T3, Kappa-type opioid receptor; assay: Displacement of [3H]U69593 from human recombinant kappa opioid receptor expressed in CHO cells at 10 uM after 2 hrs by liquid scintillation counting; assay type: cell-based; summary of the method: as §2
[16] = molecular target: T3, Kappa-type opioid receptor; assay: Partial agonist activity at human recombinant kappa opioid receptor expressed in CHO cells assessed as [35S]GTP-gamma-S binding after 3 hrs by liquid scintillation counting; assay type: functional, cell-based; summary of the method: as §3
[17] = molecular target: T3, Kappa-type opioid receptor; assay: Partial agonist activity at human recombinant kappa opioid receptor expressed in CHO cells assessed as [35S]GTP-gamma-S binding after 3 hrs by liquid scintillation counting relative to (-)U50488; assay type: functional, cell-based; summary of the method: as §3

T1 sequence (P35372 whole entry): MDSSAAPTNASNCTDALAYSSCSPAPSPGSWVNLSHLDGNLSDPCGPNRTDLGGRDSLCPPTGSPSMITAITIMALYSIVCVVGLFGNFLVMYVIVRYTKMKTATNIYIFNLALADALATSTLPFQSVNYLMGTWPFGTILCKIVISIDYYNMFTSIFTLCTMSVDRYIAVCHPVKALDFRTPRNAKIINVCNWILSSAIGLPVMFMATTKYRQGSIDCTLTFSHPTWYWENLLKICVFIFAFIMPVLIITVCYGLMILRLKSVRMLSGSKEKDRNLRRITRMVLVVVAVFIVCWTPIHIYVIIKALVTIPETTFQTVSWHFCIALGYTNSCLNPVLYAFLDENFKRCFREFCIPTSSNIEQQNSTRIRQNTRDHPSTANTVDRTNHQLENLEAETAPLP

SMILES | Ki [1] [nM] | Activity [2] [%] | Ki [3] [nM] | Activity [4] [%] | Ki [5] [nM] | Activity [7] [%] | other results
COC(=O)[C@@H]1C[C@H](OC(C)=O)C(=O)[C@H]2[C@@]1(C)CC[C@H]1C(=O)O[C@H](C(=O)c3ccc(OC)cc3)C[C@]21C | > 10000 | 74 | > 10000 | 81 | > 10000 |  | 
COC(=O)[C@@H]1C[C@H](OC(C)=O)C(=O)[C@H]2[C@@]1(C)CC[C@H]1C(=O)O[C@H](C(=O)c3cccs3)C[C@]21C | > 10000 | 65 | > 10000 |  | 36 | 99 | EC50 [6]: 1630 nM; Emax [8]: 95%
COC(=O)[C@@H]1C[C@H](OC(C)=O)C(=O)[C@H]2[C@@]1(C)CC[C@H]1C(=O)O[C@H](c3ccoc3)C[C@]21C [SALVINORIN A] |  |  |  |  |  |  | ED50 [9]: 0.0037 mg/kg
COC(=O)[C@@H]1C[C@H](OC(C)=O)C(=O)[C@H]2[C@@]1(C)CC[C@H]1C(=O)O[C@H](/C=C\c3ccoc3)C[C@]21C |  |  |  |  |  | 94 | Emax [8]: 105%; solubility [10]: Insoluble
COC(=O)[C@@H]1C[C@H](OC(C)=O)C(=O)[C@H]2[C@@]1(C)CC[C@H]1C(=O)O[C@H](C=O)C[C@]21C |  |  |  |  |  |  | solubility [11]: Insoluble
COC(=O)[C@@H]1C[C@H](OC(C)=O)C(=O)[C@H]2[C@@]1(C)CC[C@H]1C(=O)O[C@H](C(=O)c3ccco3)C[C@]21C | 9800 |  | > 10000 |  | 80 | 91 | EC50 [6]: 2130 nM; Emax [8]: 92%
COC(=O)[C@@H]1C[C@H](OC(C)=O)C(=O)[C@H]2[C@@]1(C)CC[C@H]1C(=O)O[C@H](C(=O)c3cccc(OC(F)(F)F)c3)C[C@]21C | 4800 |  | > 1000 | 37 | > 10000 |  | 
COC(=O)[C@@H]1C[C@H](OC(C)=O)C(=O)[C@H]2[C@@]1(C)CC[C@H]1C(=O)O[C@H](c3ccco3)C[C@]21C | > 1000 |  | > 10000 | 99 |  |  | EC50 [6]: 140 nM; Activity [12]: 81%; Emax [8]: 104%; EC50 [13]: 12.2 nM; Emax [14]: 97%
COC(=O)[C@@H]1C[C@H](OC(C)=O)C(=O)[C@H]2[C@@]1(C)CC[C@H]1C(=O)O[C@@H](c3ccoc3)C[C@]21C [12-EPI-SALVINORIN A] |  | 72 |  |  |  | 74 | ED50 [9]: 0.038 mg/kg
COC(=O)[C@@H]1C[C@H](OC(C)=O)C(=O)[C@H]2[C@@]1(C)CC[C@H]1C(=O)O[C@H](C(=O)c3ccoc3)C[C@]21C | > 10000 | 66 | > 10000 |  | 150 | 95 | 
COC(=O)[C@@H]1C[C@H](OC(C)=O)C(=O)[C@H]2[C@@]1(C)CC[C@H]1C(=O)O[C@H](/C=C/c3ccoc3)C[C@]21C | > 10000 | 78 | > 10000 |  | 1120 | 66 | 
C/C=C\C(=O)[C@@H]1C[C@]2(C)[C@H]3C(=O)[C@@H](OC(C)=O)C[C@@H](C(=O)OC)[C@]3(C)CC[C@H]2C(=O)O1 | > 1700 |  | > 5000 |  | 320 |  | 
COC(=O)[C@@H]1C[C@H](OC(C)=O)C(=O)[C@H]2[C@@]1(C)CC[C@H]1C(=O)O[C@H](C(=O)c3ccccc3OC)C[C@]21C | > 10000 | 53 | > 10000 | 87 | 1070 |  | 
COC(=O)[C@@H]1C[C@H](OC(C)=O)C(=O)[C@H]2[C@@]1(C)CC[C@H]1C(=O)O[C@H](C(=O)c3cccc(C#N)c3)C[C@]21C | > 1000 |  | > 10000 | 68 | 220 |  | Activity [12]: 61%
COC(=O)[C@@H]1C[C@H](OC(C)=O)C(=O)[C@H]2[C@@]1(C)CC[C@H]1C(=O)O[C@H](C(=O)c3cc4ccccc4o3)C[C@]21C | > 10000 | 100 | > 10000 |  | > 10000 | 91 | Activity [15]: 92%
COC(=O)[C@@H]1C[C@H](OC(C)=O)C(=O)[C@H]2[C@@]1(C)CC[C@H]1C(=O)O[C@H](C(=O)c3ccsc3)C[C@]21C | 2530 |  | > 10000 |  | 31 | 88 | EC50 [6]: 620 nM; Emax [8]: 88%
COC(=O)[C@@H]1C[C@H](OC(C)=O)C(=O)[C@H]2[C@@]1(C)CC[C@H]1C(=O)O[C@H](C(=O)c3cccc(C(N)=O)c3)C[C@]21C | > 10000 |  | > 10000 | 52 | 40 |  | EC50 [6]: 730 nM; Activity [12]: 84%; Emax [8]: 92%; EC50 [13]: 75.4 nM; Emax [14]: 97%
COC(=O)[C@@H]1C[C@H](OC(C)=O)C(=O)[C@H]2[C@@]1(C)CC[C@H]1C(=O)O[C@H](C(=O)c3cccc(OC)c3)C[C@]21C | 3090 |  | > 10000 | 77 | 290 |  | 
COC(=O)[C@@H]1C[C@H](OC(C)=O)C(=O)[C@H]2[C@@]1(C)CC[C@H]1C(=O)O[C@H](C(=O)c3cc4ccccc4s3)C[C@]21C | > 10000 | 58 | > 10000 |  | 9210 | 95 | 
COC(=O)[C@@H]1C[C@H](OC(C)=O)C(=O)[C@H]2[C@@]1(C)CC[C@H]1C(=O)O[C@H](C(=O)c3ccccc3O)C[C@]21C | 3600 |  | > 10000 |  | 500 | 94 | 
COC(=O)[C@@H]1C[C@H](OC(C)=O)C(=O)[C@H]2[C@@]1(C)CC[C@H]1C(=O)O[C@H](C(=O)c3cccc(C(F)(F)F)c3)C[C@]21C | 3400 |  | > 1000 | 46 | 2260 |  | 
COC(=O)[C@@H]1C[C@H](OC(C)=O)C(=O)[C@H]2[C@@]1(C)CC[C@H]1C(=O)O[C@H](C(=O)c3ccc(O)cc3)C[C@]21C | > 10000 | 93 | > 10000 |  | 8470 | 100 | 
COC(=O)[C@@H]1C[C@H](OC(C)=O)C(=O)[C@H]2[C@@]1(C)CC[C@H]1C(=O)O[C@H](C(=O)c3cccc(O)c3)C[C@]21C | > 1000 |  | > 10000 |  | 110 | 80 | Activity [12]: 55%
COC(=O)[C@@H]1C[C@H](OC(C)=O)C(=O)[C@H]2[C@@]1(C)CC[C@H]1C(=O)O[C@H](C(=O)c3csc4ccccc34)C[C@]21C | > 1000 |  | > 1000 | 56 | > 10000 |  | Activity [12]: 60%
COC(=O)[C@@H]1C[C@H](OC(C)=O)C(=O)[C@H]2[C@@]1(C)CC[C@H]1C(=O)O[C@H](C(=O)c3ccccc3)C[C@]21C | 1490 |  | > 10000 |  | 70 | 100 | EC50 [16]: 2280 nM; Emax [17]: 74%
